Test results taken from ChEMBL document CHEMBL1124316, “Synthesis and activity of nonhydrolyzable pseudomonic acid analogues” (J Med Chem, 1989).
Values after ≈ are worked out from the molar mass of the structure shown.

What was measured:
Escherichia coli [1] = assay: In vitro antibacterial activity against Escherichia coli SS; format: functional
Procedure, shortened: (§1)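 MICs were determined by agar dilution on brain heart infusion agar, with an inoculum of 10⁴ cfu/spot. Strains were either clinical isolates kept frozen in a culture collection or ATCC strains.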

Streptococcus agalactiae = assay: In vitro antibacterial activity against Streptococcus agalactiae CMX 508; format: functional; procedure, shortened: as §1
Escherichia coli [2] = assay: In vitro antibacterial activity against Escherichia coli Juhl; format: functional; procedure, shortened: as §1
Isoleucine--tRNA ligase = Isoleucine--tRNA ligase (Escherichia coli K-12, UniProt P00956); assay: Inhibitory activity against Isoleucyl-tRNA synthetase
Isoleucine--tRNA ligase, sequence (P00956 whole entry): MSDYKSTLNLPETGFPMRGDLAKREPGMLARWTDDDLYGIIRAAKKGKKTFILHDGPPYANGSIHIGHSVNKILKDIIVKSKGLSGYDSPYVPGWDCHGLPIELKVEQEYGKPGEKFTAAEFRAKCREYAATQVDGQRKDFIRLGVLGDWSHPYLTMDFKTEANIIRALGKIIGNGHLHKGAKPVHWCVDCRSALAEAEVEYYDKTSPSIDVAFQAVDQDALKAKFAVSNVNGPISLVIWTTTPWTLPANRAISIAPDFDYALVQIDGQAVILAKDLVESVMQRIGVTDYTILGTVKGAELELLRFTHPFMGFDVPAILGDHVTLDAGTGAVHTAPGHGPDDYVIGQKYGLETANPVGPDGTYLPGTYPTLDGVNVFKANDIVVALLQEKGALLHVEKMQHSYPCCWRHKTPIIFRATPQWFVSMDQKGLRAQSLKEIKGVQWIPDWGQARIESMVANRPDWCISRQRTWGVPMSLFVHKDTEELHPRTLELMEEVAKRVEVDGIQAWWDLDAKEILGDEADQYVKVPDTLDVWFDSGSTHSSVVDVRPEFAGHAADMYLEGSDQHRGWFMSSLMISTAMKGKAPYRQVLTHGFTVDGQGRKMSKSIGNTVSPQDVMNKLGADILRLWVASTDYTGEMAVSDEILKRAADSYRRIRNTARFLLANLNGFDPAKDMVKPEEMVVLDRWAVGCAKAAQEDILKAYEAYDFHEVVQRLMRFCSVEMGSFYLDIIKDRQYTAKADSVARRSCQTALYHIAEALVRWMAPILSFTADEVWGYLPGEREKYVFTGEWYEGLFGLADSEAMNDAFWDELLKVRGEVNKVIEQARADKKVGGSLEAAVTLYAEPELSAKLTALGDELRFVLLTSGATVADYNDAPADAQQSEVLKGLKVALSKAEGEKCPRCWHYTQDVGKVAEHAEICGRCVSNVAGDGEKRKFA
Procedure, shortened: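 Isoleucyl-tRNA synthetase was isolated from Escherichia coli and purified to homogeneity. IC50 values were measured by the ATP-pyrophosphate exchange assay.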

Staphylococcus aureus = assay: In vitro antibacterial activity against Staphylococcus aureus ATCC […]; format: functional; procedure, shortened: as §1
Streptococcus pyogenes = assay: In vitro antibacterial activity against Streptococcus pyogenes EES 61; format: functional; procedure, shortened: as §1
[3] = tested on: Staphylococcus epidermidis; assay: In vitro antibacterial activity against Staphylococcus epidermidis 3519; format: functional; procedure, shortened: as §1
[4] = Escherichia coli, read-out: MIC
[5] = Streptococcus pyogenes, read-out: MIC

Compound | MIC (Escherichia coli [1]; [4]) | MIC (Streptococcus agalactiae) | MIC (Escherichia coli [2]) | IC50 (Isoleucine--tRNA ligase) | MIC (Staphylococcus aureus) | MIC (Streptococcus pyogenes; [5]) | MIC [3] | MIC (Escherichia coli [1]) | MIC (Streptococcus pyogenes)
C/C(=C/Sc1ccccc1)C[C@@H]1OC[C@H](C[C@@H]2O[C@H]2[C@@H](C)[C@H](C)O)[C@@H](O)[C@H]1O | 12.5 µg/mL (≈ 30.6 µM) | 50 µg/mL (≈ 122 µM) | > 100 µg/mL | 46.5 µM | 25 µg/mL (≈ 61.2 µM) | 12.5 µg/mL (≈ 30.6 µM) | 50 µg/mL (≈ 122 µM) |  | 
C/C(=C\Sc1ccccc1)C[C@@H]1OC[C@H](C[C@@H]2O[C@H]2[C@@H](C)[C@H](C)O)[C@@H](O)[C@H]1O | 1.56 µg/mL (≈ 3.82 µM) | 6.2 µg/mL (≈ 15.2 µM) | > 100 µg/mL | 11 µM | 3.1 µg/mL (≈ 7.59 µM) | 3.1 µg/mL (≈ 7.59 µM) | 6.2 µg/mL (≈ 15.2 µM) |  | 
C[C@H]([C@@H]1O[C@H]1CC1CO[C@@H](CC2=CC(=O)OC2)[C@H](O)[C@@H]1O)[C@H](C)O (some centres undefined) | 25 µg/mL (≈ 73 µM) | 100 µg/mL (≈ 292 µM) | > 100 µg/mL | 794 µM | 100 µg/mL (≈ 292 µM) | 6.2 µg/mL (≈ 18.1 µM) | 100 µg/mL (≈ 292 µM) |  | 
CSC(CCCCCCCCCC(=O)/C=C(\C)C[C@@H]1OCC(C[C@@H]2O[C@H]2[C@@H](C)[C@H](C)O)[C@@H](O)[C@H]1O)(SC)SC (some centres undefined) | 6.2 µg/mL (≈ 10.2 µM) | > 100 µg/mL | > 100 µg/mL | 14.8 µM | 1.56 µg/mL (≈ 2.57 µM) | 1.56 µg/mL (≈ 2.57 µM) | 1.56 µg/mL (≈ 2.57 µM) |  | 
CCCCS(=O)(=O)/C=C(\C)C[C@@H]1OCC(C[C@@H]2O[C@H]2[C@@H](C)[C@H](C)O)[C@@H](O)[C@H]1O (some centres undefined) | > 100 µg/mL | > 100 µg/mL | > 100 µg/mL | 181 µM | > 100 µg/mL | 25 µg/mL (≈ 59.4 µM) | > 100 µg/mL |  | 
COC(=O)CCCCCCCCSC/C=C(\C)C[C@@H]1OCC(C[C@@H]2O[C@H]2[C@@H](C)[C@H](C)O)[C@@H](O)[C@H]1O (some centres undefined) | 25 µg/mL (≈ 48.4 µM) | > 100 µg/mL | > 100 µg/mL | 18.4 µM | 100 µg/mL (≈ 194 µM) | 50 µg/mL (≈ 96.8 µM) | > 100 µg/mL |  | 
C[C@H]([C@@H]1O[C@H]1CC1CO[C@@H](Cc2ccoc2)[C@H](O)[C@@H]1O)[C@H](C)O (some centres undefined) | 100 µg/mL (≈ 306 µM) | > 100 µg/mL | > 100 µg/mL | > 1230 µM | > 100 µg/mL | > 100 µg/mL | > 100 µg/mL |  | 
COC(=O)CCCCCCCCOC(=O)CC(=O)C[C@@H]1OCC(C[C@@H]2O[C@H]2[C@@H](C)[C@H](C)O)[C@@H](O)[C@H]1O (some centres undefined) | > 100 µg/mL | > 100 µg/mL | > 100 µg/mL | > 774 µM | > 100 µg/mL | > 100 µg/mL | > 100 µg/mL |  | 
CCCCSC/C=C(\C)C[C@@H]1OCC(C[C@@H]2O[C@H]2[C@@H](C)[C@H](C)O)[C@@H](O)[C@H]1O (some centres undefined) | 50 µg/mL (≈ 124 µM) | > 100 µg/mL | > 100 µg/mL | 390 µM | > 100 µg/mL | 100 µg/mL (≈ 248 µM) | > 100 µg/mL |  | 
CCCCOC/C=C(\C)C[C@@H]1OCC(C[C@@H]2O[C@H]2[C@@H](C)[C@H](C)O)[C@@H](O)[C@H]1O (some centres undefined) | 12.5 µg/mL (≈ 32.3 µM) | > 100 µg/mL | > 100 µg/mL | 51.7 µM | 100 µg/mL (≈ 259 µM) | 50 µg/mL (≈ 129 µM) | 100 µg/mL (≈ 259 µM) |  | 
CCCCS/C=C(/C)C[C@@H]1OCC(C[C@@H]2O[C@H]2[C@@H](C)[C@H](C)O)[C@@H](O)[C@H]1O (some centres undefined) | 100 µg/mL (≈ 257 µM) | > 100 µg/mL | > 100 µg/mL | 744 µM | > 100 µg/mL | > 100 µg/mL | > 100 µg/mL |  | 
CCCC[S+]([O-])/C=C(\C)C[C@@H]1OCC(C[C@@H]2O[C@H]2[C@@H](C)[C@H](C)O)[C@@H](O)[C@H]1O (stereo in doubt; 14) |  |  |  | 171 µM |  |  |  | 100 µg/mL (≈ 247 µM) | >100 µg/mL
CCCC[S+]([O-])/C=C(\C)C[C@@H]1OCC(C[C@@H]2O[C@H]2[C@@H](C)[C@H](C)O)[C@@H](O)[C@H]1O (stereo in doubt; 15) | 100 µg/mL (≈ 247 µM) | > 100 µg/mL | > 100 µg/mL | > 989 µM | > 100 µg/mL | 100 µg/mL (≈ 247 µM) | > 100 µg/mL |  | 

These reach a lower IC50 (Isoleucine--tRNA ligase). Values come first.

MIC (Escherichia coli [1]; [4]) | MIC (Streptococcus agalactiae) | MIC (Escherichia coli [2]) | IC50 (Isoleucine--tRNA ligase) | MIC (Staphylococcus aureus) | MIC (Streptococcus pyogenes; [5]) | MIC [3] | MIC (Escherichia coli [1]) | MIC (Streptococcus pyogenes) | Compound
0.78 µg/mL (≈ 2.01 µM) | 3.1 µg/mL (≈ 7.98 µM) | > 100 µg/mL | 5.4 µM | 1.56 µg/mL (≈ 4.01 µM) | 0.78 µg/mL (≈ 2.01 µM) | 0.78 µg/mL (≈ 2.01 µM) |  |  | CCCCS/C=C(\C)C[C@@H]1OCC(C[C@@H]2O[C@H]2[C@@H](C)[C@H](C)O)[C@@H](O)[C@H]1O (some centres undefined)
0.05 µg/mL (≈ 0.0975 µM) | 3.1 µg/mL (≈ 6.05 µM) | 50 µg/mL (≈ 97.5 µM) | 3.32 µM | 0.39 µg/mL (≈ 0.761 µM) | 0.1 µg/mL (≈ 0.195 µM) | 0.39 µg/mL (≈ 0.761 µM) |  |  | COC(=O)CCCCCCCCCC(=O)/C=C(\C)C[C@@H]1OCC(C[C@@H]2O[C@H]2[C@@H](C)[C@H](C)O)[C@@H](O)[C@H]1O (some centres undefined)
12.5 µg/mL (≈ 25 µM) | > 100 µg/mL | > 100 µg/mL | 1.7 µM | > 100 µg/mL | 100 µg/mL (≈ 200 µM) | > 100 µg/mL |  |  | COC(=O)CCCCCCCCOC/C=C(\C)C[C@@H]1OCC(C[C@@H]2O[C@H]2[C@@H](C)[C@H](C)O)[C@@H](O)[C@H]1O (some centres undefined)
0.05 µg/mL (≈ 0.0972 µM) | 0.78 µg/mL (≈ 1.52 µM) | 50 µg/mL (≈ 97.2 µM) | 1.17 µM | 0.2 µg/mL (≈ 0.389 µM) | 0.1 µg/mL (≈ 0.194 µM) | 0.39 µg/mL (≈ 0.758 µM) |  |  | COC(=O)CCCCCCCCOC(=O)/C=C(\C)C[C@@H]1OCC(C[C@@H]2O[C@H]2[C@@H](C)[C@H](C)O)[C@@H](O)[C@H]1O (some centres undefined)
0.2 µg/mL (≈ 0.494 µM) | 3.1 µg/mL (≈ 7.66 µM) | 100 µg/mL (≈ 247 µM) | 0.494 µM | 0.2 µg/mL (≈ 0.494 µM) | 0.39 µg/mL (≈ 0.964 µM) | 0.39 µg/mL (≈ 0.964 µM) |  |  | C/C(=C\C(=O)c1ccccc1)C[C@@H]1OCC(C[C@@H]2O[C@H]2[C@@H](C)[C@H](C)O)[C@@H](O)[C@H]1O (some centres undefined)
0.2 µg/mL | 0.78 µg/mL | > 100 µg/mL | 0.191 µM | 0.1 µg/mL | 0.1 µg/mL | 0.1 µg/mL |  |  | C/C(=C\C(=O)OCCCCCCCCC(=O)[O-])C[C@@H]1OCC(C[C@@H]2O[C@H]2[C@@H](C)[C@H](C)O)[C@@H](O)[C@H]1O.[Na+] (some centres undefined)
